Sequences and labels used below:
B1: tRNA (parent)
chain: GUUCCGUUGGCGUAAUGGUAACGCGUCUCCCUCCUAAGGAGAAGACUGCGGGUUCGAGUCCCGUACGGAACG

This is an account of results in the RNAGym collection of RNA variant scans (doi:10.1126/science.aae0568).

This sample holds only a part of the variants without activity. A value given as a limit tells only on which side of the number the result lay.

The series covers variants of B1. The series can be described thus: yeast fitness relative to wild type (ratio to wild type); higher = fitter; tRNA-Arg(CCU), competitive growth, 37 C, YPD. The essentials: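 The tRNA-Arg(CCU) gene variants were made by chemical synthesis with a 3% per-site mutation rate at 69 sites and inserted at the native genomic locus of Saccharomyces cerevisiae. After pooling, the strains were competed in YPD at 37°C for 24 hours in six parallel replicates. Gene amplicons from the start population and each end population were read by 100-nucleotide paired-end sequencing, and Darwinian fitness relative to wild type was taken from genotype frequency changes. Genotypes needed ≥ 100 starting reads, and estimates < 0.5 were set to 0.5.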
As to GUUCCGUUGGCGUAAUGGUAACGCGUCUCCCUCCUAAGGAGAAGACAGCGGAUUCGAGUCCCGUACGGAACG [U47A G52A], the yeast fitness came out at 0.821.

With GUUCCGUUGGCGUAAUGGUAACGCGUCUCCCUCCUAAGGAGAAGACAGCGGGUUGGAGUCCCGUAGGGAACG [U47A C55G C66G], the yeast fitness is 0.639.

For the variant GUUCCGUUGGCGUAAUGGUAACGCGUCUCCCUCCUAAGGAGAAGACGGCGGGUUCGAGUCCGGUACGAAACG [U47G C62G G68A], the yeast fitness came to 0.525.

In the case of GUUCCGUUGGCGUAAUGGUAACGCGUCUCCCUCCUAAGGAGAAGACCGCGGGUUCGAGGCCCGUACGGAACG [U47C U59G], the yeast fitness amounted to 0.936.

With GUUCCGUUGGCGUAAUGGUAACGCGUCUCCCUCCUAAGGAGAAGACGGCGGAUUCGAGUCACGUACCGAACG [U47G G52A C61A G67C], the yeast fitness is no more than 0.5.

For GUUCCGUUGGCGUAAUGGUAACGCGUCUCCCUCCUAAGGAGAAGAUUGCGGGUCCGACUCCCGUACAGAACG [C46U U54C G58C G67A], the yeast fitness is no more than 0.5.

For the variant GUUCCGUUGGCGUAAUGGUAACGCGUCUCCCUCCUAAGGAGAAGACCGCGGGUUCGAGUCCCGUACGGCACG [U47C A69C], the yeast fitness was 1.07.

Take GUUCCGUUGGCGUAAUGGUAACGCGUCUCCCUCCUAAGGAGAAGACAGCGGGUUCGAGUCACGUACGGAACG [U47A C61A]: the yeast fitness was found to be 0.769.

Turning to GUUCCGUUGGCGUAAUGGUAACGCGUCUCCCUCCUAAGGAGAAGACAGCGGGUUCGAGUCGCGUACGGAACG [U47A C61G], the yeast fitness is 0.69.

For the variant GUUCCGUUGGCGUAAUGGUAACGCGUCUCCCUCCUAAGGAGAAGACCGCGAGUUCGAGUCCCGUACGGAACG [U47C G51A], the yeast fitness stood at 0.906.

Turning to GUUCCGUUGGCGUAAUGGUAACGCGUCUCCCUCCUAAGGAGAAGACUACGGGUUCGAGUCCCGUGCGGAACG [G48A A65G], the yeast fitness was 0.981.

As for GUUCCGUUGGCGUAAUGGUAACGCGUCUCCCUCCUAAGGAGAAGACGGCGGGUUCGAGUCCCGUCCGGAACG [U47G A65C], the yeast fitness is 0.672.

In the case of GUUCCGUUGGCGUAAUGGUAACGCGUCUCCCUCCUAAGGAGAAGACAGCGGGUUCGAGUCCAGUACGGAACG [U47A C62A], the yeast fitness worked out at 0.683.

On to GUUCCGUUGGCGUAAUGGUAACGCGUCUCCCUCCUAAGGAGAAGACAGCGGGUUCGAGUCCUGUACGGAACG [U47A C62U], for which the yeast fitness is 0.842.

Take GUUCCGUUGGCGUAAUGGUAACGCGUCUCCCUCCUAAGGAGAAGACGGCGGGUCCGAGUCCCGUACGGAACG [U47G U54C]: the yeast fitness stood at 0.504.

As for GUUCCGUUGGCGUAAUGGUAACGCGUCUCCCUCCUAAGGAGAAGACCGAGAGUUAGAGUACCGUACGGAACG [U47C C49A G51A C55A C60A], the yeast fitness is no more than 0.5.

GUUCCGUUGGCGUAAUGGUAACGCGUCUCCCUCCUAAGGAGAAGACCGCGGGUUCGGGUCCUGUACGGAACG [U47C A57G C62U]: the yeast fitness was no more than 0.5.

In the case of GUUCCGUUGGCGUAAUGGUAACGCGUCUCCCUCCUAAGGAGAAGACCGCGGGUUCGAGUCCCGUACGGAACG [U47C], the yeast fitness was 1.

GUUCCGUUGGCGUAAUGGUAACGCGUCUCCCUCCUAAGGAGAAGACGGCGGGUUCGAGUCCCGUACGGAACG [U47G]: the yeast fitness stood at 0.633.

As for GUUCCGUUGGCGUAAUGGUAACGCGUCUCCCUCCUAAGGAGAAGACAGCGGGUUCGAGUCCCGUACGGAACG [U47A], the yeast fitness was 0.99.

With GUUCCGUUGGCGUAAUGGUAACGCGUCUCCCUCCUAAGGAGAAGACGGCGGGUUCGAGACCCGUACGGAACG [U47G U59A], the yeast fitness is 0.543.

As to GUUCCGUUGGCGUAAUGGUAACGCGUCUCCCUCCUAAGGAGAAGACAGCGGGUUCGAGUCCCGAACGGAACG [U47A U64A], the yeast fitness is 0.677.

Turning to GUUCCGUUGGCGUAAUGGUAACGCGUCUCCCUCCUAAGGAGAAGACGGCAGGUUAAAGUCCCGUACGGAACG [U47G G50A C55A G56A], the yeast fitness worked out at 0.533.

For GUUCCGUUGGCGUAAUGGUAACGCGUCUCCCUCCUAAGGAGAAGACGGCGGGUUCGAGUUCCGUCCGGAACG [U47G C60U A65C], the yeast fitness was no more than 0.5.

Turning to GUUCCGUUGGCGUAAUGGUAACGCGUCUCCCUCCUAAGGAGAAGACGGCGGGUUCGAGUCCUGUUCGGAACG [U47G C62U A65U], the yeast fitness was 0.64.

Consider GUUCCGUUGGCGUAAUGGUAACGCGUCUCCCUCCUAAGGAGAAGACGGCGGGUUCGAGUCCUGUCCGGAACG [U47G C62U A65C], for which the yeast fitness was no more than 0.5.

As to GUUCCGUUGGCGUAAUGGUAACGCGUCUCCCUCCUAAGGAGAAGACCGCGGGUUCGAUUCCCAUUCGGAACG [U47C G58U G63A A65U], the yeast fitness was no more than 0.5.

Take GUUCCGUUGGCGUAAUGGUAACGCGUCUCCCUCCUAAGGAGAAGACCGCCGGUUCGAGUCCCGUACGGAACG [U47C G50C]: the yeast fitness was 0.633.

For the variant GUUCCGUUGGCGUAAUGGUAACGCGUCUCCCUCCUAAGGAGAAGACUACGGGUUCGUGUCCCGUACGGAACG [G48A A57U], the yeast fitness is 0.649.

With GUUCCGUUGGCGUAAUGGUAACGCGUCUCCCUCCUAAGGAGAAGACAGCGGGUUCGAGUCUCGUACGGACCG [U47A C61U A70C], the yeast fitness is 0.558.

As to GUUCCGUUGGCGUAAUGGUAACGCGUCUCCCUCCUAAGGAGAAGACCGCGGGUUCGAGUCCCGUGCGCAACG [U47C A65G G68C], the yeast fitness stood at 0.546.

GUUCCGUUGGCGUAAUGGUAACGCGUCUCCCUCCUAAGGAGAAGAUUGCGGGUCCGAGUCCCGUACGAAACG [C46U U54C G68A]: the yeast fitness was no more than 0.5.

For the variant GUUCCGUUGGCGUAAUGGUAACGCGUCUCCCUCCUAAGGAGAAGACGGCGGAUUCGAGUCCCGUACGGAACG [U47G G52A], the yeast fitness was no more than 0.5.

Consider GUUCCGUUGGCGUAAUGGUAACGCGUCUCCCUCCUAAGGAGAAGACGGCGGGUUCGAGUACCGUACGGAACG [U47G C60A], for which the yeast fitness was no more than 0.5.

For the variant GUUCCGUUGGCGUAAUGGUAACGCGUCUCCCUCCUAAGGAGAAGACCGCGGGUUCGAGUUCAGUACGGAACG [U47C C60U C62A], the yeast fitness is no more than 0.5.

Consider GUUCCGUUGGCGUAAUGGUAACGCGUCUCCCUCCUAAGGAGAAGAUUGCGGGCUCGAGUCCCGUACGGAACG [C46U U53C], for which the yeast fitness amounted to 0.854.

With GUUCCGUUGGCGUAAUGGUAACGCGUCUCCCUCCUAAGGAGAAGACAGCGGGUUCGAGUCCCGUACAGAACG [U47A G67A], the yeast fitness worked out at 0.765.

For the variant GUUCCGUUGGCGUAAUGGUAACGCGUCUCCCUCCUAAGGAGAAGACAGCGGGUUCGAGUCCCGUACCGAACG [U47A G67C], the yeast fitness was found to be 0.88.
